# Laboratory results from BindingDB's records for PubMed 35700596 (2022).
# pIC50: −log10 of the molar value.
# Target: T1, Nuclear factor of activated T-cells, cytoplasmic 1 (Homo sapiens, UniProt O95644)
# T1 sequence (O95644 whole entry): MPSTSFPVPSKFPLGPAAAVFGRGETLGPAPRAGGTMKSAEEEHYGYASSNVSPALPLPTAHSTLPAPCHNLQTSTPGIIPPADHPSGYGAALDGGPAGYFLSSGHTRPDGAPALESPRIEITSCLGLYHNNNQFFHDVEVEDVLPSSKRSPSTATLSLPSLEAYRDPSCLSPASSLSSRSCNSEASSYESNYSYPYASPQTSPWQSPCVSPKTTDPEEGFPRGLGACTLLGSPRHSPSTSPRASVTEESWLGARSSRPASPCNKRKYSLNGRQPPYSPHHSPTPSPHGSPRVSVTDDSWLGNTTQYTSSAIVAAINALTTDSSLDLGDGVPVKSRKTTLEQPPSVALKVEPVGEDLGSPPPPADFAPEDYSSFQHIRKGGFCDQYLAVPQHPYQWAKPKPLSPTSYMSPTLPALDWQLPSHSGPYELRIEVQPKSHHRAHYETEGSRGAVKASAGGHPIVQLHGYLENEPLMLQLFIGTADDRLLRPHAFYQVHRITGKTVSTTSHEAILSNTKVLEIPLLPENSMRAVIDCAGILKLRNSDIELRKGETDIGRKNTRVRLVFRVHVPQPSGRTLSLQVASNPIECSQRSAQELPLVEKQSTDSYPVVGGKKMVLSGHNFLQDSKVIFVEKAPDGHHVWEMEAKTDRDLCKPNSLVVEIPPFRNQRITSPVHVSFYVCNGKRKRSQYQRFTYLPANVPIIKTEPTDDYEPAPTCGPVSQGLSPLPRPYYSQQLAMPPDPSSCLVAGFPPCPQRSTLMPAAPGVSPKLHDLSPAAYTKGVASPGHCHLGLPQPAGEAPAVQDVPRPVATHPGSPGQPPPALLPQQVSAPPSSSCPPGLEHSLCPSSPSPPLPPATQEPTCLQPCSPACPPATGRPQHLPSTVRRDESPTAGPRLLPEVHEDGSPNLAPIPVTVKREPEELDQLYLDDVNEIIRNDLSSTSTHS
# Test: Inhibition of NFATC activity in HEK293T cells preincubated for 2 hrs followed by ionomycin/phorbol 12-myristate 13-acetate stimulation and measured after 4 hrs by luciferase reporter assay
# Procedure, shortened: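 HEK 293T cells (7.5 × 10⁴/well) co-transfected by CaCl₂ method with 100 ng 3xNFAT-luc and 1 ng pRLnull as transfection control. At 24 h, compound added for 2 h, then stimulated with 1 µM ionomycin, PMA and CaCl₂ for 4 h (20 ng/ml PMA and 2 mM CaCl₂ per figure legend). Luciferase read from crude extracts, relative to stimulated no-compound control (100%). Single doses 50 and 5 μM; dose-response 0.1–50 μM. IC50 by nonlinear regression; 3 experiments in triplicate.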
row,pIC50,Compound
1,5.35,Cc1ccc(C(=O)NCC(=O)Nc2cc(S(=O)(=O)Nc3ccc(Cl)cc3)ccc2Cl)s1
2,4.94,CS(=O)(=O)NCc1cccc(NC(=O)c2ccc3[nH]ccc3c2)c1
3,4.73,CS(=O)(=O)NCc1cccc(NC(=O)c2csc3ccccc23)c1
